# ChEMBL document CHEMBL3797056, “An evaluation of Minor Groove Binders as anti-Trypanosoma brucei brucei therapeutics” (Eur J Med Chem, 2016)
# Calls of active or inactive are those of the source. No cut-off for these calls is given here.
# Columns and labels:
# HEK293 = test: Cytotoxicity against HEK293 cells assessed as growth inhibition after 72 hrs by alamar blue viability assay; type: cell-based; details: Homo sapiens, HEK293, 72 h
# Method in brief: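 HEK 293 cells kept in DMEM + 10% FBS at 37 °C, 5% CO2, harvested at 80% confluence, 2000 cells/well, equilibrated overnight. Serial compound dilutions for 72 h; puromycin positive control, 0.4% DMSO negative. […] Two experiments, duplicate points.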
# [1] = Selectivity index, ratio of IC50 for HEK293 cells to IC50 for Trypanosoma brucei brucei Lister 427 bloodstream forms; type: toxicity, cell-based; details: human, read-out: Ratio IC50
# [2] = tested on: Trypanosoma brucei brucei; test: Binding affinity to kinetoplast DNA in Trypanosoma brucei brucei Lister 427 bloodstream forms at 50 uM after 2 hrs by FITC/DsRed staining based fluorescence microscopic analysis
# Method in brief: (§1)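 Parasites at 1 × 10^7 cells/mL exposed to 50 μM compound for 2 h at 37 °C, humidified 5% CO2. Washed in PBS, mixed 1:1 with 2% w/v low-melting agarose and spread under a coverslip for fluorescence microscopy.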
# [3] = Drug uptake in Trypanosoma brucei brucei Lister 427 bloodstream forms nucleus at 50 uM after 2 hrs by FITC/DsRed staining based fluorescence microscopic analysis; type: ADME; method in brief: as §1
# [4] = tested on: Trypanosoma brucei brucei; test: Antitrypanosomal activity against Trypanosoma brucei brucei Lister 427 bloodstream forms incubated for 48 hrs by alamar blue assay; type: functional, organism-based; details: Lister 427, 48 h
Compound,IC50 (HEK293),selectivity ratio [1],also measured
Cn1cc(NC(=O)c2cc(NC(=O)c3cc(NC(=O)c4cc5ccccc5cn4)cn3C)cn2C)cc1C(=O)NCCCN1CCOCC1,> 20 µM,> 2940,–
CC(C)CCc1sc(NC(=O)c2cc(NC(=O)c3ccc(/C=C/c4ccc5ccccc5c4)cc3)cn2C)nc1C(=O)NCCN1CCOCC1,> 20 µM,> 500,–
Cn1cc(NC(=O)c2cc(NC(=O)c3ccc(/C=C/c4ccc5nsnc5c4)cc3)cn2C)cc1C(=O)NCCN1CCOCC1,> 20 µM,> 2740,–
CN(C)c1ccc(/C=C/c2ccc(C(=O)Nc3cc(C(=O)Nc4cc(C(=O)NCCN5CCOCC5)n(C)c4)n(C)c3)cn2)cc1,–,–,Activity [2]: Active; Drug uptake [3]: Active
Cn1cc(NC(=O)c2cc(NC(=O)c3ccc(/C=C/c4ccc5nonc5c4)cc3)cn2C)cc1C(=O)NCCN1CCOCC1,> 20 µM,> 1050,–
CC(C)CCc1sc(NC(=O)c2cc(NC(=O)c3cc(/C=C/c4ccc([N+](=O)[O-])cc4)cn3C)cn2C)nc1C(=O)NCCN1CCOCC1,–,> 1850,–
Cn1cc(NC(=O)c2cc(NC(=O)c3cc(NC=O)cn3C)cn2C)cc1C(=O)NCCN1CCOCC1,–,–,IC50 [4]: 48 µM
COc1cccc(C(=N)Nc2cc(C(=O)Nc3cc(C(=O)Nc4nc(C(=O)NCCN5CCOCC5)c(C(C)C)s4)n(C)c3)n(C)c2)c1,–,–,IC50 [4]: > 75 µM
